From ChEMBL document CHEMBL4000194, “Design and Synthesis of a Series of l-trans-4-Substituted Prolines as Selective Antagonists for the Ionotropic Glutamate Receptors Including Functional and X-ray Crystallographic Studies of New Subtype Selective Kainic Acid Receptor Subtype 1 (GluK1) Antagonist …” (J Med Chem, 2017) come the findings set out here.

Where only a bound is given, the exact number is not on record here.

Broadly, the pKi is the negative decadic logarithm of the Ki, by convention in mol/L. A lower pKi goes with a large Ki. For orientation: IC50 means the concentration needed to halve the response being measured.

For one assay, the target named is Glutamate receptor 2 (Rattus norvegicus, UniProt P19491). Nature of the assay: Displacement of (RS)-[3H]AMPA from eGFP-fused recombinant rat full length GluA2 receptor expressed in HEK293T/17 cells by liquid scintillation counting method. The class given is cell-based.
Assay [1] addresses Glutamate receptor ionotropic, kainate 3 (Rattus norvegicus, UniProt P42264). The experiment in a line: Displacement of [3H]kainic acid from eGFP-fused recombinant rat full length GluK3 receptor expressed in HEK293T/17 cells by liquid scintillation counting method. The class given is cell-based. A general note: Displacement assays read how much labelled ligand stays bound in the presence of the test substance.

Assay [2] deals with T1, Glutamate receptor ionotropic, kainate 1 (Rattus norvegicus, UniProt P22756). Nature of the assay: Displacement of [3H]NF608 from eGFP-fused recombinant rat full length GluK1 receptor expressed in HEK293T/17 cells by liquid scintillation counting method. The class given is cell-based.
The nature of assay [3]: Displacement of [3H]AMPA from AMPA receptor in rat brain synaptosomal membranes after 30 mins by TopCount microplate scintillation counting method. It is filed as cell membranes.
Assay [4] concerns the target T2, Glutamate receptor ionotropic, kainate 2 (Rattus norvegicus, UniProt P42260). Nature of the assay: Displacement of [3H]kainic acid from eGFP-fused recombinant rat full length GluK2 receptor expressed in HEK293T/17 cells by liquid scintillation counting method. The class given is cell-based.
A short description of assay [5]: Displacement of [3H]kainic acid from kainate receptor in rat brain synaptosomal membranes after 60 mins by TopCount microplate scintillation counting method. It is filed as cell membranes.
A short description of assay [6]: Displacement of [3H]CGP39653 from NMDA receptor in rat brain synaptosomal membranes after 60 mins by TopCount microplate scintillation counting method. It is filed as cell membranes.
Assay [7] has as its target Excitatory amino acid transporter 2 (Homo sapiens, UniProt P43004). The experiment in a line: Inhibition of human EAAT2 expressed in HEK293 cells assessed as reduction in [3H]-D-Asp uptake after 15 mins by TopCount scintillation counting method. It is filed as cell-based.
The target in assay [8] is T3, Excitatory amino acid transporter 3 (Homo sapiens, UniProt P43005).
T3 sequence (P43005 whole entry): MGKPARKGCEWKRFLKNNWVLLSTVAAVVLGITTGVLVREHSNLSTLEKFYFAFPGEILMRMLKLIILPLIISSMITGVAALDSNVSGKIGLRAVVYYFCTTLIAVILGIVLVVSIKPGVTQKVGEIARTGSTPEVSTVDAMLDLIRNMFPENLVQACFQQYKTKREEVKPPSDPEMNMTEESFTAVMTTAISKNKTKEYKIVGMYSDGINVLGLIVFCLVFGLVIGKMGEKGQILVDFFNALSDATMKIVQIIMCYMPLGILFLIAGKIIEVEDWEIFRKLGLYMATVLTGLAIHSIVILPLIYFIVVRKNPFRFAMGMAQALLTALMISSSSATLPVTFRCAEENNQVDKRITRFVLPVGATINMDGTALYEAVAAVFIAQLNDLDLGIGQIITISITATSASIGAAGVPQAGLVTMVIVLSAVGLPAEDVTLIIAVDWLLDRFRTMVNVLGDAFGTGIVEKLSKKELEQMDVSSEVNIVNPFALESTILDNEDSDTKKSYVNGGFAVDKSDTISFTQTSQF
Nature of the assay: Inhibition of human EAAT3 expressed in HEK293 cells assessed as reduction in [3H]-D-Asp uptake after 15 mins by TopCount scintillation counting method. The class given is cell-based.

Assay [9] has as its target Excitatory amino acid transporter 1 (Homo sapiens, UniProt P43003). Nature of the assay: Inhibition of human EAAT1 expressed in HEK293 cells assessed as reduction in [3H]-D-Asp uptake after 15 mins by TopCount scintillation counting method. The class given is cell-based.
In assay [10] the target is T2, Glutamate receptor ionotropic, kainate 2. Nature of the assay: Antagonist activity at recombinant rat full length GluK2 receptor expressed in HEK293T cells assessed as inhibition of glutamate induced increase in peak current at -100mV holding potential by patch-clamp method. It is filed as cell-based. A digest of the protocol: (§1)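 Rat GluK1-2a or GluK2a cDNA was transiently co-transfected with eGFP into HEK293T/17 cells by calcium phosphate, 24 h after low-density plating on poly-D-lysine. Recordings were made 36–48 h after transfection. Outside-out patches at −100 mV received fast piezo applications of 1 mM Glu (250 ms). Antagonist was added to control and agonist solutions (final 0.001–300 μM). Peak current was taken as % of control (mean ± SEM, 3–5 responses per concentration), and IC50 was fitted with a Hill equation.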
For orientation: Patch clamp records ionic current or voltage across a cell membrane.

Assay [11] addresses T1, Glutamate receptor ionotropic, kainate 1. Nature of the assay: Antagonist activity at recombinant rat full length GluK1 receptor expressed in HEK293T cells assessed as inhibition of glutamate induced increase in peak current at -100mV holding potential by patch-clamp method. It is filed as cell-based. A digest of the protocol:
as §1

Assay [12] shares this target. Nature of the assay: Displacement of [3H]-(2S,4R)-4-Methylglutamic acid from rat eGFP-fused GluK1 receptor LBD expressed in HEK293T/17 cells by liquid scintillation counting method. The class given is cell-based.

T1 sequence (P22756 whole entry, the tested form may be a part): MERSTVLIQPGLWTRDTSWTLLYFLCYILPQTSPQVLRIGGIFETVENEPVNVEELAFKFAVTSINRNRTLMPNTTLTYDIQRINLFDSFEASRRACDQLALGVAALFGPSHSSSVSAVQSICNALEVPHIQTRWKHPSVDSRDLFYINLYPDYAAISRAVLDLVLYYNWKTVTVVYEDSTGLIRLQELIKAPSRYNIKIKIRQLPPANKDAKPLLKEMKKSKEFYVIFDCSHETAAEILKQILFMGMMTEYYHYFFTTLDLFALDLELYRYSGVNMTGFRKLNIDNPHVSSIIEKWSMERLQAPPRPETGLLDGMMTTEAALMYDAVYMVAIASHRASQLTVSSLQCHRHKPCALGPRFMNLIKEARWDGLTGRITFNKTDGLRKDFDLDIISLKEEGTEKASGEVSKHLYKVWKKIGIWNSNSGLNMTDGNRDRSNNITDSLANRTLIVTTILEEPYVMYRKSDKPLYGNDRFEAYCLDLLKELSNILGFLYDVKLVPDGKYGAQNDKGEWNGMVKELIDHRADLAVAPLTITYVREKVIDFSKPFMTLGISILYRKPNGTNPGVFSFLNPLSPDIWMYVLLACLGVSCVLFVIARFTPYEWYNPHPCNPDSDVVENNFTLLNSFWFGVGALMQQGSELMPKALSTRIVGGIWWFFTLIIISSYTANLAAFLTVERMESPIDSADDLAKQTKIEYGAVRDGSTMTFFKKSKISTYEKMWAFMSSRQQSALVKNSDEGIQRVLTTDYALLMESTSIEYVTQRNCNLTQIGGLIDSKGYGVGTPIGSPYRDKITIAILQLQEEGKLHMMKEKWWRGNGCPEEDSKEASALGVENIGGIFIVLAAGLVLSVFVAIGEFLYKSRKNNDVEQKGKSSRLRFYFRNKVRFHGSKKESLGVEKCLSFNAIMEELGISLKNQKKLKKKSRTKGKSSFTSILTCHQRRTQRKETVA
Glutamate receptor ionotropic, kainate 3, sequence (P42264 whole entry, the tested form may be a part): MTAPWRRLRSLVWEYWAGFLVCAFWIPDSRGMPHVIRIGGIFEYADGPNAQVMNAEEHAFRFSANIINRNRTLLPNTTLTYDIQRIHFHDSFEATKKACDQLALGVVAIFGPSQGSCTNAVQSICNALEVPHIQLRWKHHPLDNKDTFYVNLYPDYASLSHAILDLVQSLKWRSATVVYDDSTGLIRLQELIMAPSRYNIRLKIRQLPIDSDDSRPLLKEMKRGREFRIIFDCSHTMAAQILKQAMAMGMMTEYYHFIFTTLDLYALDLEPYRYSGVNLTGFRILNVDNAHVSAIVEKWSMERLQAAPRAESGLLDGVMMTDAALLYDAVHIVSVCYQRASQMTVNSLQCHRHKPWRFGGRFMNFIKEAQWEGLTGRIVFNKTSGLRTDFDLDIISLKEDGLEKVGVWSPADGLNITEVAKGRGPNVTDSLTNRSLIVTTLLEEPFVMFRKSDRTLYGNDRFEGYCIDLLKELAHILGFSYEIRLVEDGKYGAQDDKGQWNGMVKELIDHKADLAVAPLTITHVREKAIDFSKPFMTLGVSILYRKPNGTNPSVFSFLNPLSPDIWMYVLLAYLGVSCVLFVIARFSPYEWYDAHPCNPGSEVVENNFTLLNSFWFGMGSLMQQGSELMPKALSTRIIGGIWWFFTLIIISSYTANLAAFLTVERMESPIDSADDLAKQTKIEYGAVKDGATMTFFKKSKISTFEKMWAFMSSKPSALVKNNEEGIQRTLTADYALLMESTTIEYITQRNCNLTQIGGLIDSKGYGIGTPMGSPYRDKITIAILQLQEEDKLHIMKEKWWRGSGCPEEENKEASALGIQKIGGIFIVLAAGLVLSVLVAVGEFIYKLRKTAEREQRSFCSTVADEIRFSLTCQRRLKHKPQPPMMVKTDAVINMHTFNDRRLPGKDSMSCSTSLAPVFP
T2 sequence (P42260 whole entry, the tested form may be a part): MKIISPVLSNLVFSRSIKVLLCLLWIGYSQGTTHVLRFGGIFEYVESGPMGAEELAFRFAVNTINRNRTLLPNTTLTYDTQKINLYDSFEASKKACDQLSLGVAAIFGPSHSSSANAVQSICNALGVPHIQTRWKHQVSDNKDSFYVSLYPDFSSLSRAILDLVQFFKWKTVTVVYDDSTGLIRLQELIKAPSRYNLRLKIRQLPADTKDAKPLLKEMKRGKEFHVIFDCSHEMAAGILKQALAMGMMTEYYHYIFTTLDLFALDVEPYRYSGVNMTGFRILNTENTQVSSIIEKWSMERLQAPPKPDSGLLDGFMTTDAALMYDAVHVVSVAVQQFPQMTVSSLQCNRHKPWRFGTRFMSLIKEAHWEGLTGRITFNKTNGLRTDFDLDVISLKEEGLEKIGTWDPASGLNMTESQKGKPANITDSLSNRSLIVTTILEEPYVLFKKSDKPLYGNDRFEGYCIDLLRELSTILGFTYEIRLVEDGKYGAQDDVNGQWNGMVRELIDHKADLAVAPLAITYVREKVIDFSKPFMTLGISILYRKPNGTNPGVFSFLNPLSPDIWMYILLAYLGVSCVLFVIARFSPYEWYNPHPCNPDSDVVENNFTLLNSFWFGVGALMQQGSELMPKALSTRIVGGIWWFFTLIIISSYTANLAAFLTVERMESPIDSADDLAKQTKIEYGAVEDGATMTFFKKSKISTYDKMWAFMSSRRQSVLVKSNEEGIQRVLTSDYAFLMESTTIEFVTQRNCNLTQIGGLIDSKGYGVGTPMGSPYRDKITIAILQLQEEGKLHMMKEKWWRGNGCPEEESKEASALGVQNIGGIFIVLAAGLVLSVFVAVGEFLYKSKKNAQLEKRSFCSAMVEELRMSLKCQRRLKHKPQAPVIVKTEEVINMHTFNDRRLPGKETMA
Glutamate receptor 2, sequence (P19491 whole entry, the tested form may be a part): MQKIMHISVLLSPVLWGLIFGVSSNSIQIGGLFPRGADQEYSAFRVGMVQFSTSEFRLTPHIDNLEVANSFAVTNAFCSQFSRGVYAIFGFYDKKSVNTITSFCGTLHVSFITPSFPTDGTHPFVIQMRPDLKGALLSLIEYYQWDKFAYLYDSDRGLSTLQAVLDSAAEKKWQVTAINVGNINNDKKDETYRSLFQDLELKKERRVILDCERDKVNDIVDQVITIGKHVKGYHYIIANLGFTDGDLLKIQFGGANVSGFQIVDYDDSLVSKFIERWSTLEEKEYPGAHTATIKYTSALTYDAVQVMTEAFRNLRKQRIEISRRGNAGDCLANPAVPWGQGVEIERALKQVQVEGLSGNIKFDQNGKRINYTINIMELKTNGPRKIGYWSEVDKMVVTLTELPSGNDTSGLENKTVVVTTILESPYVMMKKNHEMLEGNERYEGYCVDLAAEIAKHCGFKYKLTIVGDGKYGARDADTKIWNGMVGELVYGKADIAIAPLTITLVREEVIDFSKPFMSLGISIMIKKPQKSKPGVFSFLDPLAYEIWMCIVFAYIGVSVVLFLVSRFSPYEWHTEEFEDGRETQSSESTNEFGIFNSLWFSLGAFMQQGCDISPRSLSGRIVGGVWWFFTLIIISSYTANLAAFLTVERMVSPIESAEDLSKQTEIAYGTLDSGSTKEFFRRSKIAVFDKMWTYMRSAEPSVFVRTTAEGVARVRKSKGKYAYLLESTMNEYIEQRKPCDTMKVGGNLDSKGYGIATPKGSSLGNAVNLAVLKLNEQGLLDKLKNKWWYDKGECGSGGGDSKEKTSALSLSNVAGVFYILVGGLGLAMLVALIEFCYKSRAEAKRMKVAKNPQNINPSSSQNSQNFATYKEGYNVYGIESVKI
Excitatory amino acid transporter 2, sequence (P43004 whole entry): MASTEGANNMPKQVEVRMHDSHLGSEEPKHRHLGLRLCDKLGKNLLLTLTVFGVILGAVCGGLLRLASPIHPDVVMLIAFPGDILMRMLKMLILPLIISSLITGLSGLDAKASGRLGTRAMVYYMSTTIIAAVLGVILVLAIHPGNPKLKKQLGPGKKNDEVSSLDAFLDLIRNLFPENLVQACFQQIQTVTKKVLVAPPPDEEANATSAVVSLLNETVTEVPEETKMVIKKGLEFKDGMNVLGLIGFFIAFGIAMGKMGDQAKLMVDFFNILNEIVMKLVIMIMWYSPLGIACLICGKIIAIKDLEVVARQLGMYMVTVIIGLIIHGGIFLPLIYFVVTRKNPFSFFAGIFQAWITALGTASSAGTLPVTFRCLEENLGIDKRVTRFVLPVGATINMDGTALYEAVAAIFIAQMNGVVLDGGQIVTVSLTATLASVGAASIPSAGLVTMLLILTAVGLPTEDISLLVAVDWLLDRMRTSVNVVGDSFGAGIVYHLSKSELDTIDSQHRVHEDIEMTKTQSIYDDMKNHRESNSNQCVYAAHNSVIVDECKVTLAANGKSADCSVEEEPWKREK
Excitatory amino acid transporter 1, sequence (P43003 whole entry): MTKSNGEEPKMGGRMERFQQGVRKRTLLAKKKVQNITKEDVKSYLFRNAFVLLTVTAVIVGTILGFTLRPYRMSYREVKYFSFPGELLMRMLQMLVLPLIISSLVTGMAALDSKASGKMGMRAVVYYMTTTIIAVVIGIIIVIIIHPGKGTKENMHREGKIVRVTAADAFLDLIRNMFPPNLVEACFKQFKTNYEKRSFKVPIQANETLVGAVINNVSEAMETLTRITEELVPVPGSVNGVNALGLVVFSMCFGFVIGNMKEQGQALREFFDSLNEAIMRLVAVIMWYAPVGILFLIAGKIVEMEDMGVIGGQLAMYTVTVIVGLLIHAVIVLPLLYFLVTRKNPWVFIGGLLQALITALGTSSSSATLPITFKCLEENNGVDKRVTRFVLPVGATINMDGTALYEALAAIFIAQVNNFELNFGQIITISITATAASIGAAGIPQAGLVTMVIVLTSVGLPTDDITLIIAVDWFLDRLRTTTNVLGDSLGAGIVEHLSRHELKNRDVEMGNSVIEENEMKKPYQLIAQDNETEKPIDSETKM

On to `O=C(O)c1ccc2ccccc2c1O[C@H]1CN[C@H](C(=O)O)C1`, for which the Ki (at Glutamate receptor 2; in [1] (read-out: Ki); in assay [2] (read-out: Ki); in [3]; in assay [4]; in assay [5]) was more than 100 µM in each case. Moreover, the Ki in [6] is more than 100 µM.
With `Cc1cccc(C(=O)O)c1O[C@H]1CN[C@H](C(=O)O)C1`, the Ki on Glutamate receptor 2 was more than 100 µM; in assay [1] (read-out: Ki) it was more than 100 µM; in assay [2] (read-out: Ki), 5.4 µM; in assay [3], more than 100 µM; in [4], more than 1000 µM; in assay [5], more than 100 µM. Moreover, the Ki in assay [6] was more than 100 µM.
Regarding `O=C(O)c1cc2ccccc2cc1O[C@H]1CN[C@H](C(=O)O)C1`, the Ki at Glutamate receptor 2 was more than 100 µM; in assay [1] (read-out: Ki) it was more than 100 µM; in assay [2] (read-out: Ki), 3.5 µM; in assay [3], more than 100 µM; in assay [4] it was more than 1000 µM; in [5], more than 100 µM. In [6], this compound showed a Ki of more than 100 µM.
On to `Cl.O=C(O)c1cccc(C[C@H]2CN[C@H](C(=O)O)C2)c1`, for which the Ki was more than 100 µM in assay [1] (read-out: Ki); more than 100 µM in assay [2] (read-out: Ki); more than 100 µM in assay [3]; more than 100 µM in assay [4]; more than 100 µM in assay [5]; 69 µM in assay [6]. Also, the negative logarithm of the Ki (pKi) in assay [6] stood at 4.18.
As for `O=C(O)c1ccccc1S[C@H]1CN[C@H](C(=O)O)C1`, the Ki is 22 µM in [1] (read-out: Ki); 8.4 µM in assay [2] (read-out: Ki); more than 100 µM in assay [3]; more than 100 µM in assay [4]; more than 100 µM in assay [5]; 19 µM in assay [6]. The same compound showed a pKi in assay [6] of 4.73.
Take `O=C(O)c1ccccc1S[C@@H]1CN[C@H](C(=O)O)C1`: the Ki in assay [1] (read-out: Ki), in [2] (read-out: Ki), in [3], in assay [4], in assay [5] and in assay [6] was more than 100 µM each time.
With `O=C(O)c1cccc(S[C@@H]2CN[C@H](C(=O)O)C2)c1`, the Ki in [1] (read-out: Ki), in assay [2] (read-out: Ki), in assay [3], in assay [4], in assay [5] and in [6] was more than 100 µM in each case.
In the case of `O=C(O)c1cccc(O[C@@H]2CN[C@H](C(=O)O)C2)c1`, the Ki in assay [1] (read-out: Ki), in assay [2] (read-out: Ki), in assay [3], in [4], in assay [5] and in assay [6] was more than 100 µM each time.
In the case of `O=C(O)c1cccc(S[C@H]2CN[C@H](C(=O)O)C2)c1`, the Ki is more than 100 µM in assay [1] (read-out: Ki); more than 100 µM in assay [2] (read-out: Ki); more than 100 µM in [3]; more than 100 µM in assay [4]; more than 100 µM in assay [5]; 78 µM in [6]. In assay [6], this compound returned a negative-log Ki (pKi) of 4.11.
In the case of `O=C(O)c1cccc(O[C@H]2CN[C@H](C(=O)O)C2)c1`, the IC50 in assay [7], in assay [8] and in [9] was more than 1000 µM throughout. Further, the Ki in [1] (read-out: Ki) was more than 1000 µM; in assay [2] (read-out: Ki), 36 µM; in assay [2] (read-out: pKi (converted)) it was 33.1 µM; in assay [3] it was more than 100 µM; in [4] it was more than 100 µM; in assay [5], more than 100 µM. In [6], this compound gave a Ki of more than 100 µM.
On to `O=C(O)c1c(O[C@H]2CN[C@H](C(=O)O)C2)ccc2ccccc12`, for which the Ki on Glutamate receptor 2 is more than 100 µM; in assay [1] (read-out: Ki) it was 137 µM; in assay [1] (read-out: pKi (converted)) it was 132 µM; in assay [2] (read-out: Ki), 4.5 µM; in [3], more than 100 µM; in [4], more than 100 µM. The Ki in assay [5] and in [6] was more than 100 µM throughout.
Take `CC(=O)c1ccc(O[C@H]2CN[C@H](C(=O)O)C2)c(C(=O)O)c1`: the Ki on Glutamate receptor 2 was more than 100 µM; in [1] (read-out: Ki) it was 30 µM; in assay [2] (read-out: Ki), 4.7 µM; in [3] it was more than 100 µM; in assay [4] it was more than 100 µM; in [5] it was more than 100 µM. Further, the Ki in [6] is more than 100 µM.
For `O=C(O)c1ccccc1O[C@@H]1CN[C@H](C(=O)O)C1`, the IC50 in [7], in assay [8] and in assay [9] was more than 1000 µM each time. For the same compound, the Ki in assay [1] (read-out: Ki), in assay [2] (read-out: Ki), in [3], in [4], in assay [5] and in assay [6] was more than 100 µM throughout.
Regarding `Cc1ccc(O[C@H]2CN[C@H](C(=O)O)C2)c(C(=O)O)c1`, the Ki is more than 100 µM on Glutamate receptor 2; more than 100 µM in [1] (read-out: Ki); 24 µM in assay [2] (read-out: Ki); more than 100 µM in assay [3]; more than 100 µM in assay [4]; more than 100 µM in assay [5]. Further, in [6], the Ki is more than 100 µM.
As for `O=C(O)c1ccc(O[C@H]2CN[C@H](C(=O)O)C2)c(C(=O)O)c1`, the Ki was more than 100 µM at Glutamate receptor 2; more than 100 µM in assay [1] (read-out: Ki); 100 µM in assay [2] (read-out: Ki); more than 100 µM in assay [3]; more than 1000 µM in assay [4]; more than 100 µM in assay [5]. The same compound had a Ki in [6] of more than 100 µM.
Regarding `O=C(O)Cc1cccc(O[C@H]2CN[C@H](C(=O)O)C2)c1`, the Ki (at Glutamate receptor 2; in [1] (read-out: Ki); in [2] (read-out: Ki); in [3]; in assay [4]; in assay [5]) was more than 100 µM in each case. In addition, the Ki in assay [6] was more than 100 µM.
Regarding `Cl.O=C(O)c1ccc(O[C@H]2CN[C@H](C(=O)O)C2)cc1`, the IC50 in [7], in assay [8] and in [9] was more than 1000 µM throughout. In addition, the Ki in [1] (read-out: Ki) was more than 100 µM; in [2] (read-out: Ki), more than 100 µM; in assay [3] it was more than 100 µM; in assay [4], more than 100 µM; in assay [5], more than 100 µM; in assay [6], 81 µM. The compound further displayed a pKi in assay [6] of 4.11.
Consider `O=C(O)c1ccc(O[C@@H]2CN[C@H](C(=O)O)C2)cc1`, for which the Ki in assay [1] (read-out: Ki), in assay [2] (read-out: Ki), in assay [3], in assay [4], in assay [5] and in assay [6] was more than 100 µM in each case.
For the compound `O=C(O)c1ccccc1O[C@H]1CN[C@H](C(=O)O)C1`, the 50% inhibitory concentration (IC50) was more than 1000 µM in assay [7]; more than 100 µM in assay [10]; more than 1000 µM in assay [8]; more than 1000 µM in [9]; 5.7 µM in assay [11]. Further, the Ki is more than 100 µM in [1] (read-out: Ki); 4 µM in assay [2] (read-out: Ki); 2.27 µM in assay [12]; more than 100 µM in assay [3]; more than 100 µM in [4]; more than 100 µM in assay [5]. The Ki in assay [6] is more than 100 µM.
Consider `O=C(O)Cc1ccccc1O[C@H]1CN[C@H](C(=O)O)C1`, for which the Ki on Glutamate receptor 2 was more than 100 µM; in [1] (read-out: Ki), more than 100 µM; in [2] (read-out: Ki) it was 24 µM; in assay [3] it was more than 100 µM; in [4], more than 1000 µM; in assay [5], more than 100 µM. The Ki in assay [6] was more than 100 µM.
